In the library only some 3% were active in any assay of this set; here they are far more common.
S1P1 ag-PAM = S1P1 agonists and agonism potentiators, primary screen, cell-based, primary and confirmation screens, CRE-bla reporter; Sphingosine 1-phosphate receptor 1 (Homo sapiens), P21453; activation, % at 9.5 µM; 0.57% of 56,000 active; S1P1 CRE-bla cells, forskolin, beta-lactamase FRET, potentiator mode; S1P1 agonist co-added at EC20, 2 nM; 100% = saturating reference agonist, 0% = basal;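 active = activation above a cutoff set at the mean activation of all tested compounds plus 3 SD, cut at about 54% in these data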;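 note: forskolin at 4 µM as EC80 and the EC20 agonist is SEW2871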
5HT1E ag = 5-HT1E receptor agonists, primary screen, cell-based, HTS; activation, % at 6 µM; AID 574, 2007; 0.69% of 65,000 active; CHO 5-HT1E Ga15 NFAT-bla reporter, FRET; 0% DMSO wells, 100% control agonist wells; 5-hydroxytryptamine receptor 1E (Homo sapiens), P28566;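 active = activation above a set limit, the screen-wide mean activation plus 3 SD, cut at about 8.5% in these data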
S1P3 agonist = human S1P3 receptor agonists, primary screen, cell-based, primary and confirmation, NFAT-BLA reporter; Sphingosine 1-phosphate receptor 3 (Homo sapiens), Q99500; S1P3 NFAT-BLA reporter cells, agonism, FRET ratio; relative to 1 µM S1P, basal subtracted; 0.1% of 60,000 active; activation, % at 4.5 µM;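 active = activation above the screen-wide mean plus 3 SD, cut at about 4.5% in these data, passing the limit was not always enough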
Target sequence (Q99500 whole entry, looked up): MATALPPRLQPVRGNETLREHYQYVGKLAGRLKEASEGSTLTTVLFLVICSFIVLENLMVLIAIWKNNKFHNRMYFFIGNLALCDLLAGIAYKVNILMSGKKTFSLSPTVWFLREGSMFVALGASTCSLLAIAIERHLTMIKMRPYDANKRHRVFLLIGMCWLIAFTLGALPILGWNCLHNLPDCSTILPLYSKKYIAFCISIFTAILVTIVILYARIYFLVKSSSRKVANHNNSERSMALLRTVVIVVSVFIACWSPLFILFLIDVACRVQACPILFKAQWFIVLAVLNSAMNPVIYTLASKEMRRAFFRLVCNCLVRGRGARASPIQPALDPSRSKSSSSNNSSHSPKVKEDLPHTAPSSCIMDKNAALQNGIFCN
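Material: Human S1P3 NFAT-BLA reporter CHO cells | Incubation: Overnight plating, 4 h compound 37 °C, 2 h substrate RT | Signal: FRET β-lactamase substrate fluorescence, excitation 405 nm, 460/535 nm emission ratio, background-subtracted | Compound: 4.5 µM final, single dose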
5HT1a antag = human 5-HT1a receptor antagonists, primary screen, cell-based, CHO, Ga15 NFAT-bla reporter. 5-hydroxytryptamine receptor 1A (Homo sapiens), P08908. CHO 5-HT1a Ga15 NFAT-bla reporter, antagonist mode. inhibition, % at 10 µM. 0.68% of 62,000 active;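 active = inhibition above the mean of all tested compounds plus 3 SD, cut at about 43% in these data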;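 note: receptor stimulated by 5-CT agonist at 100 nM near EC80; beta-lactamase reporter measured by ratiometric fluorescence of a cleavable substrate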
5HT1a ag = human 5-HT1a receptor agonists, primary screen, cell-based, CHO, Ga15 NFAT-bla reporter; 5-hydroxytryptamine receptor 1A (Homo sapiens), P08908; CHO 5-HT1a Ga15 NFAT-bla reporter, FRET ratio; 0% basal, 100% maximal reference agonist; activation, % at 10 µM; 0.56% of 65,000 active;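 active = activation above the screen-wide mean activation plus 3 SD, cut at about 19% in these data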
5HT1E antag = 5-HT1E receptor antagonists, primary screen, cell-based, HTS. 5-hydroxytryptamine receptor 1E (Homo sapiens), P28566. CHO 5-HT1E Ga15 NFAT-bla reporter, FRET, antagonist. inhibition, % at 6 µM. 0.99% of 65,000 active. AID 571, 2007;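 active = inhibition above a set limit, the mean inhibition across every tested compound plus 3 SD, cut at about 29% in these data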;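 note: signal is the 460 over 535 nm emission ratio of beta-lactamase substrate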
Of the large screens only hits and unclear results are named; the others gave an inactive call.

CC1=CC(C)(C)N(C(=O)c2ccc(F)cc2)c2cc3c(cc21)OCO3	5HT1a antag 43.1
CCOC(=O)c1ccc(NC(=O)CC2COc3ccccc3O2)cc1 (configuration not stated)	none
COC(=O)C1=CN(C)C=C(C(=O)OC)C1c1ccccc1Cl	5HT1a ag 19 (no result: S1P1 ag-PAM)
CCN1C=C(C(=O)OC)C(c2cccc(C)c2)C(C(=O)OC)=C1	5HT1a ag 20 (no result: S1P1 ag-PAM, S1P3 agonist)
COc1ccccc1-c1n[nH]c(=S)n1-c1ccccc1	none
COc1cc2c(cc1OC)C1=C(C#N)CN(CC(=O)O)CN1CC2	5HT1E antag 32.7
CSc1ccc2nnc(-c3cccc(F)c3)n2n1	5HT1a ag 20
O=C(NCc1ccco1)C(C(=O)c1ccc(F)cc1)n1ccccc1=O (configuration not stated)	none
O=C(NCc1ccco1)c1cccc2c1C(=O)N(C1CCCCC1)C2	5HT1E antag 30.2
Cn1c(=O)cc(OCCCC(=O)NCCN2CCN(c3ccccc3F)CC2)c2ccccc21	none
Cc1cc(=O)oc2cc3c(cc12)OCCN3	5HT1E ag 12, 5HT1a ag 25
CCOC(=O)N1CCC(NC(=O)c2ccc(CNS(=O)(=O)c3ccc(F)cc3)cc2)CC1	none (no result: S1P1 ag-PAM, S1P3 agonist)
CCc1c(C)nc2cc(-c3ccc(OC)c(OC)c3)nn2c1N1CCCC1	5HT1E antag 31 (no result: S1P1 ag-PAM, S1P3 agonist)
O=C(Nc1cccc(C(F)(F)F)c1)C1CCCN1S(=O)(=O)c1cccc2cccnc12 (configuration not stated)	S1P1 ag-PAM 71
O=C1CCCC2=C1C(c1ccccc1)CC(=O)N2c1ccccc1 (configuration not stated)	none
CSc1nnc2c3cc(C)ccc3n(Cc3ccccc3)c2n1	none
S=c1[nH]nc(COc2ccc3c(c2)OCO3)n1-c1ccccc1	5HT1E ag 27.6
N#Cc1c(-c2ccccc2)cc(C2CC2)nc1N	5HT1E antag 33
O=C(Cc1cccs1)Nc1nc2ccccc2s1	5HT1a ag 64
O=C(Nc1ccc(N2CCCCC2)c(Cl)c1)c1ncn[nH]1	S1P1 ag-PAM 127
Cc1ccc(-c2nnn(CCC(=O)NC3CCCC3)n2)cc1	none
C=CCSc1nc(N)c(C#N)c(-c2ccccc2)c1C#N	5HT1E antag 41
Cc1ccc(N(CC2=NCCN2)c2cccc(O)c2)cc1	5HT1E antag 52 (no result: 5HT1a antag, 5HT1a ag)
N#Cc1cc2c(=O)n3ccccc3nc2n(CCN2CCOCC2)c1=O	5HT1E ag 28
COc1ccc(-c2cc(C(=O)NC3CCCC3)no2)cc1OC	S1P1 ag-PAM 74
CN(Cc1nc(-c2ccncc2)no1)S(=O)(=O)c1ccc(Cl)cc1	none
Fc1ccccc1N1CCN(c2ncnc3[nH]ncc23)CC1	5HT1a ag 309.9
c1ccc2c(c1)oc1c(NCc3ccc4c(c3)OCO4)ncnc12	S1P1 ag-PAM 90
CCc1cccc2c(C#N)cn(CC(=O)NCCOC)c12	none
Cc1ccc(OCn2c(=O)sc3ccccc32)cc1	none
O=C(c1ccc(CSCc2ccccc2F)o1)N1CCN(c2ccc(N3CCOCC3)nn2)CC1	none
CCCc1cc(C(=O)N2CCN(C(c3ccccc3)c3ccccc3)CC2)no1	none
COc1ccc(-c2nc(-c3ccc(NC(=O)c4ccncc4)cc3)no2)cc1OC	S1P1 ag-PAM 123, 5HT1a antag 43, 5HT1E antag 29
C(=N\n1cnnc1)/c1ccccc1OCCOc1ccccc1	none
Cc1cc(Oc2ccccc2)nc2ccc(O)cc12	none
CCCCCOC(=O)Cn1c(SCC(=O)Nc2ccccc2)nc2c1c(=O)[nH]c(=O)n2C	5HT1E ag 9.7
CCN(Cc1cc2ccccc2[nH]c1=O)C(=O)C(C)C	none
CCOC(=O)CC(=O)CSc1ncnc2c1oc1ccccc12	none
CCOc1ccc(Br)cc1S(=O)(=O)Nc1ccccc1N1CCOCC1	none
CN1CCN(C(=O)CSc2nc(-c3cccs3)cc(-c3cccs3)c2C#N)CC1	S1P1 ag-PAM 67
CC(C)n1c(C(=O)OCC(=O)NCc2ccc3c(c2)OCO3)cc2sccc21	none (no result: S1P1 ag-PAM, S1P3 agonist)
CCOC(=O)c1ccc(N=c2sc(C(=O)OC)cc(=O)n2Cc2ccco2)cc1	none
O=C1NC(c2ccccc2)C(C(=O)c2cccs2)=C1O (configuration not stated)	none
COc1cccc2c1C(=O)c1c(O)c3c(c(O)c1C2=O)C[C@@](O)(C(C)=O)C[C@@H]3O[C@H]1C[C@H](N)[C@H](O)[C@H](C)O1	5HT1E antag 57 (no result: 5HT1a antag)
Cn1c(=O)cc(OCC(=O)NCCCN2CCN(c3cccc(Cl)c3)CC2)c2ccccc21	5HT1E ag 9.3
O=C(CSc1nc2ccccc2c(=O)n1CC1CCCO1)NCC1CCCO1 (configuration not stated)	none
CC(C)(C)c1cccc(/C=N/O)c1O	5HT1E antag 29.9 (no result: 5HT1a antag)
Nc1nc2ccccc2nc1N	none
COc1ccc(-n2nc3ccc(NS(C)(=O)=O)cc3n2)cc1Cl	S1P1 ag-PAM 103
Cc1ccc(-c2cc(C(F)F)nc(N3CCC(C)CC3)n2)cc1	none (no result: S1P1 ag-PAM, S1P3 agonist)
O=c1c2ccccc2c2ccccc2c(=O)n1CC1CCCO1 (configuration not stated)	5HT1E antag 34.8
CCCn1c(NC(=O)c2ccccc2)nc2ccccc21	none
Cc1oc(-c2ccc(Cl)cc2)nc1CN1CCCC(C(=O)NCc2cccnc2)C1 (configuration not stated)	5HT1E ag 12
CC1(C)CC(=O)c2cc(OCC(=O)NCCCN3CCN(c4ccccc4F)CC3)ccc2O1	5HT1E ag 9.6
Cc1sc2ncnc(SCC(=O)NC(=O)NCc3ccco3)c2c1C	5HT1a ag 98.4
O=C(Cn1c(NCCCO)nc2ccccc21)c1ccco1	none
